Reference: ChEMBL document CHEMBL1157032, “Synthesis and antimicrobial activity of novel pyrazolo[3,4-d]pyrimidin derivatives” (2010)
≈ marks a conversion by molar mass, not a printed value. Calls of active or inactive are those of the source. No cut-off for these calls is given here.

Experiments:
Staphylococcus aureus [1] = experiment: Antimicrobial activity against Staphylococcus aureus MTCC 96 after 24 hrs; assay type: functional; settings: MTCC 96, 24 h
Summary of the method: (§1)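 Agar well diffusion on Mueller Hinton agar seeded with 0.1 mL of a 10⁵ cfu/mL bacterial suspension in 0.85% sterile saline. 6 mm wells received 0.1 mL of each compound dilution in DMSO (1% DMSO; DMSO alone as control). Plates were incubated 24 h at 37 ± 0.5 °C. Read-out was zone of inhibition in mm. MIC was taken as the lowest concentration giving complete growth inhibition.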

Penicillium chrysogenum [2] = experiment: Antimicrobial activity against Penicillium chrysogenum MTCC 1996 after 48 hrs; assay type: functional; settings: MTCC 1996, 48 h
Summary of the method: (§2)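 Fungal spore suspensions in sterile distilled water were adjusted to 10⁶ cfu/mL, and 0.1 mL was spread on Sabouraud dextrose agar. 6 mm wells were filled with 0.1 mL of compound dilution in DMSO (1% DMSO; DMSO-only control). Plates were incubated 48 h at 28 ± 0.2 °C, and inhibition zones were measured in mm. MIC was the lowest concentration completely inhibiting growth.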

Klebsiella pneumoniae [3] = experiment: Antimicrobial activity against Klebsiella pneumoniae NCIM 2957 at MIC after 24 hrs by agar diffusion method; assay type: functional; summary of the method: as §1
Aspergillus niger [4] = experiment: Antimicrobial activity against Aspergillus niger MTCC 1781 after 48 hrs; assay type: functional; settings: MTCC 1781, 48 h; summary of the method: as §2
Klebsiella pneumoniae [5] = experiment: Antimicrobial activity against Klebsiella pneumoniae NCIM 2957 after 24 hrs; assay type: functional; settings: NCIM 2957, 24 h; summary of the method: as §1
Proteus vulgaris [6] = experiment: Antimicrobial activity against Proteus vulgaris MTCC 1771 at MIC after 24 hrs by agar diffusion method; assay type: functional; summary of the method: as §1
Trichoderma viride [7] = experiment: Antimicrobial activity against Trichoderma viride MTCC 167 at MIC after 48 hrs by agar diffusion method; assay type: functional; summary of the method: as §2
Escherichia coli [8] = experiment: Antimicrobial activity against Escherichia coli MTCC 1650 at MIC after 24 hrs by agar diffusion method; assay type: functional; summary of the method: as §1
Aspergillus flavus [9] = experiment: Antimicrobial activity against Aspergillus flavus MTCC 2501 at MIC after 48 hrs by agar diffusion method; assay type: functional; summary of the method: as §2
Serratia marcescens [10] = experiment: Antimicrobial activity against Serratia marcescens MTCC 86 after 24 hrs; assay type: functional; settings: MTCC 86, 24 h; summary of the method: as §1
Aspergillus flavus [11] = experiment: Antimicrobial activity against Aspergillus flavus MTCC 2501 after 48 hrs; assay type: functional; settings: MTCC 2501, 48 h; summary of the method: as §2
Proteus vulgaris [12] = experiment: Antimicrobial activity against Proteus vulgaris MTCC 1771 after 24 hrs; assay type: functional; settings: MTCC 1771, 24 h; summary of the method: as §1
Bacillus subtilis [13] = experiment: Antimicrobial activity against Bacillus subtilis MTCC 1789 after 24 hrs; assay type: functional; settings: MTCC 1789, 24 h; summary of the method: as §1
Priestia megaterium [14] = experiment: Antimicrobial activity against Bacillus megaterium MTCC 1684 at MIC after 24 hrs by agar diffusion method; assay type: functional; summary of the method: as §1
Trichoderma viride [15] = experiment: Antimicrobial activity against Trichoderma viride MTCC 167 after 48 hrs; assay type: functional; settings: MTCC 167, 48 h; summary of the method: as §2
Escherichia coli [16] = experiment: Antimicrobial activity against Escherichia coli MTCC 1650 after 24 hrs; assay type: functional; settings: MTCC 1650, 24 h; summary of the method: as §1
Pseudomonas aeruginosa [17] = experiment: Antimicrobial activity against Pseudomonas aeruginosa MTCC 2488 after 24 hrs; assay type: functional; settings: MTCC 2488, 24 h; summary of the method: as §1
Candida albicans [18] = experiment: Antimicrobial activity against Candida albicans MTCC 227 at MIC after 48 hrs by agar diffusion method; assay type: functional; summary of the method: as §2
Staphylococcus aureus [19] = experiment: Antimicrobial activity against Staphylococcus aureus MTCC 96 at MIC after 24 hrs by agar diffusion method; assay type: functional; summary of the method: as §1
Bacillus subtilis [20] = experiment: Antimicrobial activity against Bacillus subtilis MTCC 1789 at MIC after 24 hrs by agar diffusion method; assay type: functional; summary of the method: as §1
Priestia megaterium [21] = experiment: Antimicrobial activity against Bacillus megaterium MTCC 1684 after 24 hrs; assay type: functional; settings: MTCC 1684, 24 h; summary of the method: as §1
Penicillium chrysogenum [22] = experiment: Antimicrobial activity against Penicillium chrysogenum MTCC 1996 at MIC after 48 hrs by agar diffusion method; assay type: functional; summary of the method: as §2
Serratia marcescens [23] = experiment: Antimicrobial activity against Serratia marcescens MTCC 86 at MIC after 24 hrs by agar diffusion method; assay type: functional; summary of the method: as §1
Candida albicans [24] = experiment: Antimicrobial activity against Candida albicans MTCC 227 after 48 hrs; assay type: functional; settings: MTCC 227, 48 h; summary of the method: as §2
Aspergillus niger [25] = experiment: Antimicrobial activity against Aspergillus niger MTCC 1781 at MIC after 48 hrs by agar diffusion method; assay type: functional; summary of the method: as §2
Pseudomonas aeruginosa [26] = experiment: Antimicrobial activity against Pseudomonas aeruginosa MTCC 2488 at MIC after 24 hrs by agar diffusion method; assay type: functional; summary of the method: as §1
Klebsiella pneumoniae [27] = experiment: Antimicrobial activity against Klebsiella pneumoniae NCIM 2957 at 10 ug/ml after 24 hrs by agar diffusion method; assay type: functional
Summary of the method: (§3)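 Agar well diffusion on Mueller Hinton agar. Plates were seeded with bacterial suspension in sterile 0.85% saline at 10⁵ cfu/mL. Compound dilutions in 1% DMSO went into 6 mm wells, with DMSO alone as control. Plates were incubated 24 h at 37 ± 0.5 °C, and the zone of inhibition was measured in mm.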

Trichoderma viride [28] = experiment: Antimicrobial activity against Trichoderma viride MTCC 167 at 30 ug/ml after 48 hrs by agar diffusion method; assay type: functional, organism-based
Summary of the method: (§4)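 Agar well diffusion on Sabouraud dextrose agar. Plates were spread with fungal spore suspension in sterile distilled water adjusted to 10⁶ cfu/mL. Compound dilutions in 1% DMSO went into 6 mm wells, with DMSO alone as control. Plates were incubated 48 h at 28 ± 0.2 °C, and the inhibition zone was read in mm.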

Serratia marcescens [29] = experiment: Antimicrobial activity against Serratia marcescens MTCC 86 at 10 ug/ml after 24 hrs by agar diffusion method; assay type: functional; summary of the method: as §3
Aspergillus niger [30] = experiment: Antimicrobial activity against Aspergillus niger MTCC 1781 at 30 ug/ml after 48 hrs by agar diffusion method; assay type: functional, organism-based; summary of the method: as §4
Pseudomonas aeruginosa [31] = experiment: Antimicrobial activity against Pseudomonas aeruginosa MTCC 2488 at 10 ug/ml after 24 hrs by agar diffusion method; assay type: functional; summary of the method: as §3
Aspergillus flavus [32] = experiment: Antimicrobial activity against Aspergillus flavus MTCC 2501 at 30 ug/ml after 48 hrs by agar diffusion method; assay type: functional, organism-based; summary of the method: as §4
Staphylococcus aureus [33] = experiment: Antimicrobial activity against Staphylococcus aureus MTCC 96 at 10 ug/ml after 24 hrs by agar diffusion method; assay type: functional; summary of the method: as §3
Candida albicans [34] = experiment: Antimicrobial activity against Candida albicans MTCC 227 at 30 ug/ml after 48 hrs by agar diffusion method; assay type: functional, organism-based; summary of the method: as §4
Penicillium chrysogenum [35] = experiment: Antimicrobial activity against Penicillium chrysogenum MTCC 1996 at 30 ug/ml after 48 hrs by agar diffusion method; assay type: functional, organism-based; summary of the method: as §4
Priestia megaterium [36] = experiment: Antimicrobial activity against Bacillus megaterium MTCC 1684 at 10 ug/ml after 24 hrs by agar diffusion method; assay type: functional; summary of the method: as §3
Bacillus subtilis [37] = experiment: Antimicrobial activity against Bacillus subtilis MTCC 1789 at 10 ug/ml after 24 hrs by agar diffusion method; assay type: functional; summary of the method: as §3
Proteus vulgaris [38] = experiment: Antimicrobial activity against Proteus vulgaris MTCC 1771 at 10 ug/ml after 24 hrs by agar diffusion method; assay type: functional; summary of the method: as §3

Row | Molecule | MIC (Staphylococcus aureus [1]) [µg/mL] | MIC (Penicillium chrysogenum [2]) [µg/mL] | inhibition zone (IZ) (Klebsiella pneumoniae [3]) [mm] | MIC (Aspergillus niger [4]) [µg/mL] | MIC (Klebsiella pneumoniae [5]) [µg/mL] | inhibition zone (IZ) (Proteus vulgaris [6]) [mm] | inhibition zone (IZ) (Trichoderma viride [7]) [mm] | inhibition zone (IZ) (Escherichia coli [8]) | inhibition zone (IZ) (Aspergillus flavus [9]) [mm] | MIC (Serratia marcescens [10]) [µg/mL] | MIC (Aspergillus flavus [11]) [µg/mL] | MIC (Proteus vulgaris [12]) [µg/mL] | MIC (Bacillus subtilis [13]) [µg/mL] | inhibition zone (IZ) (Priestia megaterium [14]) | MIC (Trichoderma viride [15]) [µg/mL] | MIC (Escherichia coli [16]) [µg/mL] | MIC (Pseudomonas aeruginosa [17]) [µg/mL] | inhibition zone (IZ) (Candida albicans [18]) | inhibition zone (IZ) (Staphylococcus aureus [19]) [mm] | inhibition zone (IZ) (Bacillus subtilis [20]) [mm] | other results
1 | Nc1n[nH]c2nc3scc(-c4cc(Cl)ccc4O)n3c(=O)c12 | 50 (≈ 150 µM) | 250 (≈ 749 µM) | 13 | 250 (≈ 749 µM) | 50 (≈ 150 µM) | 9 | 27 | inactive | 11 | 50 (≈ 150 µM) | 250 (≈ 749 µM) | 50 (≈ 150 µM) | 50 (≈ 150 µM) | 12 mm | 250 (≈ 749 µM) | 50 (≈ 150 µM) | 50 (≈ 150 µM) | 12 mm | 31 | 10 | MIC (Priestia megaterium [21]): 50 µg/mL (≈ 150 µM); inhibition zone (IZ) (Penicillium chrysogenum [22]): 25 mm; inhibition zone (IZ) (Serratia marcescens [23]): 18 mm; MIC (Candida albicans [24]): 250 µg/mL (≈ 749 µM); inhibition zone (IZ) (Aspergillus niger [25]): 16 mm
2 | Nc1n[nH]c2nc3scc(-c4ccc(O)cc4)n3c(=O)c12 | 50 (≈ 167 µM) | 250 (≈ 835 µM) | 11 | 250 (≈ 835 µM) | 50 (≈ 167 µM) | 14 | 26 | inactive | 21 | 50 (≈ 167 µM) | 250 (≈ 835 µM) | 50 (≈ 167 µM) | 50 (≈ 167 µM) | inactive | 250 (≈ 835 µM) | 50 (≈ 167 µM) | 50 (≈ 167 µM) | inactive | 30 | 12 | inhibition zone (IZ) (Pseudomonas aeruginosa [26]): 25 mm; MIC (Priestia megaterium [21]): 50 µg/mL (≈ 167 µM); inhibition zone (IZ) (Penicillium chrysogenum [22]): 29 mm; inhibition zone (IZ) (Serratia marcescens [23]): 17 mm; MIC (Candida albicans [24]): 250 µg/mL (≈ 835 µM); inhibition zone (IZ) (Aspergillus niger [25]): 16 mm
3 | NYSTATIN |  |  |  |  |  |  |  |  |  |  |  |  |  |  |  |  |  |  |  |  | inhibition zone (IZ) (Klebsiella pneumoniae [27]): inactive; inhibition zone (IZ) (Trichoderma viride [28]): 18 mm; inhibition zone (IZ) (Serratia marcescens [29]): inactive; inhibition zone (IZ) (Aspergillus niger [30]): 14 mm; inhibition zone (IZ) (Pseudomonas aeruginosa [31]): inactive; inhibition zone (IZ) (Aspergillus flavus [32]): 14 mm; inhibition zone (IZ) (Staphylococcus aureus [33]): inactive; inhibition zone (IZ) (Candida albicans [34]): 17 mm; inhibition zone (IZ) (Penicillium chrysogenum [35]): 17 mm; inhibition zone (IZ) (Priestia megaterium [36]): inactive; inhibition zone (IZ) (Bacillus subtilis [37]): inactive; inhibition zone (IZ) (Proteus vulgaris [38]): inactive
